ChEMBL document CHEMBL1131322, “Simultaneous measurement of nineteen binding constants of peptides to vancomycin using affinity capillary electrophoresis-mass spectrometry” (J Med Chem, 1998)
Square brackets hold non-standard residues; d marks the D form. Peptide text beside a SMILES is read from it. * marks the point of attachment. ξ: configuration not given here. Fmoc = O=C(OCC1c2ccccc2-c2ccccc21)*; ξV = CC(C)C(N)C(=O)O

Tests used:
[1] = Binding constant at vancomycin was measured using affinity capillary electrophoresis-MS.
In short: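 Mixture of Fmoc-DXYA (all-D) peptides plus Fmoc-G EOF marker injected together hydrodynamically (10 cm, 10 s) into an uncoated 50 cm capillary. Running buffer was 20 mM Tris-acetate pH 8.1 with 0–100 μM vancomycin, run at 400–500 V/cm. On-line ESI triple-quadrupole MS detected free peptide ions. Kd came from marker-corrected mobility shifts by Scatchard analysis.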

[2] = Binding constant at vancomycin was measured using affinity capillary electrophoresis-UV.
In short: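 Receptor-in-buffer mobility-shift ACE with UV detection was used, running individual ligands. Capillary was 30 cm effective length, 37 cm total length, at 20 kV. Kd was obtained by Scatchard analysis of mobility versus vancomycin concentration.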

| Compound | Kd [1] | Kd [2] |
| --- | --- | --- |
| C[C@H](NC(=O)[C@H](Cc1ccc(O)cc1)NC(=O)[C@H](Cc1ccc(O)cc1)NC(=O)[C@H](CC(=O)O)NC(=O)OCC1c2ccccc2-c2ccccc21)C(=O)O (Fmoc-DYYA-OH) | 7.4 µM | 6.8 µM |
| C[C@H](NC(=O)[C@H](Cc1ccc(O)cc1)NC(=O)[C@@H]1CCCN1C(=O)[C@H](CC(=O)O)NC(=O)OCC1c2ccccc2-c2ccccc21)C(=O)O (Fmoc-DPYA-OH) | 16 µM | 14 µM |
| C[C@H](NC(=O)[C@H](Cc1ccc(O)cc1)NC(=O)[C@H](CCC(N)=O)NC(=O)[C@H](CC(=O)O)NC(=O)OCC1c2ccccc2-c2ccccc21)C(=O)O (Fmoc-DQYA-OH) | 15 µM | 14 µM |
| C[C@H](NC(=O)[C@H](Cc1ccc(O)cc1)NC(=O)[C@H](CCCCN)NC(=O)[C@H](CC(=O)O)NC(=O)OCC1c2ccccc2-c2ccccc21)C(=O)O (Fmoc-DKYA-OH) | 12 µM | 13 µM |
| C[C@H](NC(=O)[C@H](Cc1ccc(O)cc1)NC(=O)[C@H](Cc1ccccc1)NC(=O)[C@H](CC(=O)O)NC(=O)OCC1c2ccccc2-c2ccccc21)C(=O)O (Fmoc-DFYA-OH) | 8.9 µM | 9.6 µM |
| C[C@H](NC(=O)[C@H](Cc1ccc(O)cc1)NC(=O)[C@H](CO)NC(=O)[C@H](CC(=O)O)NC(=O)OCC1c2ccccc2-c2ccccc21)C(=O)O (Fmoc-DSYA-OH) | 14 µM | 13 µM |
| CC[C@@H](C)[C@H](NC(=O)[C@H](CC(=O)O)NC(=O)OCC1c2ccccc2-c2ccccc21)C(=O)N[C@@H](Cc1ccc(O)cc1)C(=O)N[C@@H](C)C(=O)O | 21 µM | 19 µM |
| C[C@H](NC(=O)[C@H](Cc1ccc(O)cc1)NC(=O)[C@H](Cc1c[nH]c2ccccc12)NC(=O)[C@H](CC(=O)O)NC(=O)OCC1c2ccccc2-c2ccccc21)C(=O)O (Fmoc-DWYA-OH) | 12 µM | 14 µM |
| CSCC[C@H](NC(=O)[C@H](CC(=O)O)NC(=O)OCC1c2ccccc2-c2ccccc21)C(=O)N[C@@H](Cc1ccc(O)cc1)C(=O)N[C@@H](C)C(=O)O (Fmoc-DMYA-OH) | 7.6 µM | 7.1 µM |
| C[C@H](NC(=O)[C@H](Cc1ccc(O)cc1)NC(=O)[C@H](CCCN=C(N)N)NC(=O)[C@H](CC(=O)O)NC(=O)OCC1c2ccccc2-c2ccccc21)C(=O)O (Fmoc-DRYA-OH) | 11 µM | 13 µM |
| CC(C)C(NC(=O)[C@H](CC(=O)O)NC(=O)OCC1c2ccccc2-c2ccccc21)C(=O)N[C@@H](Cc1ccc(O)cc1)C(=O)N[C@@H](C)C(=O)O (stereo partly drawn) (Fmoc-D[ξV]YA-OH) | 10 µM | 12 µM |
| C[C@H](NC(=O)[C@H](Cc1ccc(O)cc1)NC(=O)[C@H](Cc1c[nH]cn1)NC(=O)[C@H](CC(=O)O)NC(=O)OCC1c2ccccc2-c2ccccc21)C(=O)O (Fmoc-DHYA-OH) | 8.2 µM | 7.1 µM |
| C[C@H](NC(=O)[C@H](Cc1ccc(O)cc1)NC(=O)[C@H](CC(N)=O)NC(=O)[C@H](CC(=O)O)NC(=O)OCC1c2ccccc2-c2ccccc21)C(=O)O (Fmoc-DNYA-OH) | 12 µM | 11 µM |

Continued by falling Kd [1], values first:

| Kd [1] | Kd [2] | Compound |
| --- | --- | --- |
| 24 µM | 21 µM | C[C@H](NC(=O)[C@H](Cc1ccc(O)cc1)NC(=O)[C@@H](NC(=O)[C@H](CC(=O)O)NC(=O)OCC1c2ccccc2-c2ccccc21)[C@H](C)O)C(=O)O |
| 21 µM | 18 µM | C[C@H](NC(=O)[C@H](Cc1ccc(O)cc1)NC(=O)CNC(=O)[C@H](CC(=O)O)NC(=O)OCC1c2ccccc2-c2ccccc21)C(=O)O (Fmoc-DGYA-OH) |
| 8.5 µM | 10 µM | C[C@H](NC(=O)[C@H](Cc1ccc(O)cc1)NC(=O)[C@H](CCC(=O)O)NC(=O)[C@H](CC(=O)O)NC(=O)OCC1c2ccccc2-c2ccccc21)C(=O)O (Fmoc-DEYA-OH) |
| 8.2 µM | 7.2 µM | C[C@H](NC(=O)[C@H](Cc1ccc(O)cc1)NC(=O)[C@H](C)NC(=O)[C@H](CC(=O)O)NC(=O)OCC1c2ccccc2-c2ccccc21)C(=O)O (Fmoc-DAYA-OH) |
| 6.6 µM | 7.2 µM | C[C@H](NC(=O)[C@H](Cc1ccc(O)cc1)NC(=O)[C@H](CC(=O)O)NC(=O)[C@H](CC(=O)O)NC(=O)OCC1c2ccccc2-c2ccccc21)C(=O)O (Fmoc-DDYA-OH) |
| 5.1 µM | 5.6 µM | CC(C)C[C@H](NC(=O)[C@H](CC(=O)O)NC(=O)OCC1c2ccccc2-c2ccccc21)C(=O)N[C@@H](Cc1ccc(O)cc1)C(=O)N[C@@H](C)C(=O)O (Fmoc-DLYA-OH) |
